Each structure is given as a SMILES string.

The assay has as its target T1, Muscarinic acetylcholine receptor M1 (Homo sapiens) (UniProt P11229).
T1 sequence (whole entry): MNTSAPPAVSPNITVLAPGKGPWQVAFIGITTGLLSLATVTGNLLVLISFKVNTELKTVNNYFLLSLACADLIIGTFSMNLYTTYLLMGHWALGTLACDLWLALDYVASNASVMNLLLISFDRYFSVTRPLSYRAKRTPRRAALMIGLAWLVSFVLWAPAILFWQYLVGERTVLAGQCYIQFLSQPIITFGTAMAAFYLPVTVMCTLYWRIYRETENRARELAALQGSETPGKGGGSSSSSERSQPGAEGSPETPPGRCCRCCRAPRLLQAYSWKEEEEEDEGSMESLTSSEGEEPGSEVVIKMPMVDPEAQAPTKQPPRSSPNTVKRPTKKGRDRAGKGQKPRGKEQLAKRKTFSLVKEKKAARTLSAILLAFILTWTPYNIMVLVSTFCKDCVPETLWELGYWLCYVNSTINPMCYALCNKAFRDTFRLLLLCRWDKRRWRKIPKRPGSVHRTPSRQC
In words: Positive allosteric modulation at human muscarinic M1 receptor expressing CHO cells assessed as potentiation of acetylcholine-induced calcium mobilization by FLIPR assay. It counts as functional, cell-based. In short, it runs like this:
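CHO cells expressing human M1 receptor. Inflection point determined in the presence of an EC20 concentration of acetylcholine. Mean of at least two experiments; interassay variability ±30%.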
For orientation: A change in cytosolic calcium serves as a functional read-out for many receptors and channels.

Take `O=C(O)c1cc(CN2CCc3ncccc3C2)c2ccccn2c1=O`: the IP amounted to 0.83 µM.
For the molecule `O=C(O)c1cc(CN2CCC(c3cc[nH]n3)CC2)c2ccccn2c1=O`, the IP was found to be 1.5 µM.
As for `CCOC(=O)C1c2ccccc2CCN1Cc1cc(C(=O)O)c(=O)n2ccccc12` (centres undefined), the IP came out at 0.34 µM.
Regarding `CSc1ccc2c(c1)CCN(Cc1cc(C(=O)O)c(=O)n3ccccc13)C2`, the IP is > 10 µM.
The same measure for `O=C(O)c1cc(CN2CCc3ccc(Cl)cc3C2)c2ccccn2c1=O`: 0.63 µM; for `CCOC(=O)C1Cc2ccccc2CN1Cc1cc(C(=O)O)c(=O)n2ccccc12` (centres undefined): > 100 µM.
With `O=C(O)c1cc(CN2CCC(n3cccn3)CC2)c2ccccn2c1=O`, the IP was determined as 0.78 µM.
Turning to `O=C(O)c1cc(CN2CCc3ccccc3C2c2ccccc2F)c2ccccn2c1=O` (centres undefined), the IP is 0.15 µM.
With `O=C(O)c1cc(CN2CCc3ccncc3C2)c2ccccn2c1=O`, the IP was found to be 1.7 µM.
Turning to `O=C(O)c1cc(CN2CCC(c3cncnc3)CC2)c2ccccn2c1=O`, the IP is 7 µM.
The same measure for `N#Cc1ccc2c(c1)CCN(Cc1cc(C(=O)O)c(=O)n3ccccc13)C2`: 0.61 µM; for `O=C(O)c1cc(CN2CCC(c3cccc(Cl)c3)CC2)c2ccccn2c1=O`: 0.91 µM; for `CCOC(=O)C1CN(Cc2cc(C(=O)O)c(=O)n3ccccc23)Cc2ccccc21` (centres undefined): 3.6 µM.
Regarding `O=C(O)c1cc(CN2CCC(c3ccc(F)cc3)CC2)c2ccccn2c1=O`, the IP turned out to be 1.7 µM.
Regarding `O=C(O)c1cc(CN2CCC(c3cccc(F)n3)CC2)c2ccccn2c1=O`, the IP was 2.2 µM.
Regarding `O=C(O)c1cc(CN2CCc3cc(Br)ccc3C2)c2ccccn2c1=O`, the IP was 0.63 µM.
For `N#Cc1ccc(C2CCN(Cc3cc(C(=O)O)c(=O)n4ccccc34)CC2)cc1`, the IP is 1.3 µM.
Take `O=C(O)c1cc(CN2CCc3ccccc3C2)c2ccccn2c1=O`: the IP is 1.7 µM.
The same measure for `O=C(O)c1cc(CN2CCC(n3ccnc3)CC2)c2ccccn2c1=O`: 1.9 µM; for `O=C(O)c1cc(CN2CCC(c3ccncc3)CC2)c2ccccn2c1=O`: 0.95 µM.
For `O=C(O)c1cc(CN2CCc3cc(-c4ccncc4)ccc3C2)c2ccccn2c1=O`, the IP stood at 0.39 µM.
With `O=C(O)c1cc(CN2CCC(c3ccc(Cl)cc3)CC2)c2ccccn2c1=O`, the IP was 0.77 µM.
Turning to `O=C(O)c1cc(CN2CCC(n3ccnn3)CC2)c2ccccn2c1=O`, the IP was found to be 1.7 µM.
As for `O=C(O)c1cn(Cc2ccc3ccccc3c2)c2ccccc2c1=O`, the IP was 0.08 µM.
In the case of `O=C(O)c1cc(CN2CCC(c3ccc(F)nc3)CC2)c2ccccn2c1=O`, the IP came to 2.1 µM.
Consider `O=C(O)c1cc(CN2CCC(c3ccc(Br)cc3)CC2)c2ccccn2c1=O`, for which the IP was determined as 1.2 µM.
Turning to `O=C(O)c1cc(CN2CCc3c(Cl)cccc3C2)c2ccccn2c1=O`, the IP was 0.85 µM.
`COc1ccc(C2CCN(Cc3cc(C(=O)O)c(=O)n4ccccc34)CC2)cc1`: the IP came out at 4.3 µM.
In the case of `COC(=O)C1c2ccccc2CCN1Cc1cc(C(=O)O)c(=O)n2ccccc12` (centres undefined), the IP was determined as 1.7 µM.
For the molecule `COc1ccc2c(c1)CCN(Cc1cc(C(=O)O)c(=O)n3ccccc13)C2`, the IP was 1.4 µM.
As to `O=C(O)c1cc(CN2CCC(c3ncccn3)CC2)c2ccccn2c1=O`, the IP stood at 13 µM.
As for `O=C(O)c1cc(CN2CCc3cc(-c4ccccc4)ccc3C2)c2ccccn2c1=O`, the IP came to 0.56 µM.
Turning to `O=C(O)c1cc(CN2CCc3cc(F)ccc3C2)c2ccccn2c1=O`, the IP is 0.78 µM.
`O=C(O)c1cc(CN2CCC(c3cnccn3)CC2)c2ccccn2c1=O`: the IP was found to be 11 µM.
For the molecule `O=C(O)c1cc(CN2CCc3ncncc3C2)c2ccccn2c1=O`, the IP amounted to 1.8 µM.
In the case of `O=C(O)c1cc(CN2CCc3ccccc3C2c2ccccc2)c2ccccn2c1=O` (centres undefined), the IP came out at 0.56 µM.
Turning to `Cn1c(C2CCN(Cc3cc(C(=O)O)c(=O)n4ccccc34)CC2)nc2ccccc21`, the IP is 30 µM.
`O=C(O)c1cc(CN2CCC(c3ccc(C(F)(F)F)cc3)CC2)c2ccccn2c1=O`: the IP was determined as 0.46 µM.
Regarding `O=C(O)c1cc(CN2CCC(c3ccccc3)CC2)c2ccccn2c1=O`, the IP amounted to 1.3 µM.

The values are drawn from ChEMBL document CHEMBL1681740, “Quinolizidinone carboxylic acid selective M1 allosteric modulators: SAR in the piperidine series” (Bioorg Med Chem Lett, 2011).
